Results: ChEMBL document CHEMBL1127345, “Synthesis, binding properties, and 18F labeling of fluorocarazolol, a high-affinity beta-adrenergic receptor antagonist” (J Med Chem, 1994)

Experiments:
[1] = tested on: Mus musculus; experiment: The in vivo tissue distribution of mouse liver with Propranolol administration after 20 min, value was fractional dose per fractional body weight of the organ; assay type: ADME, organism-based
Summary of the method: (§1)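 Male CF-1 mice (25–30 g), given 2 mg sodium pentobarbital ip 30 min before tracer. Blocked groups received propranolol iv by tail vein, 0.1 mL of 1 mg/mL. About 30 min later, 0.1 mL of [18F]tracer (1–2 mCi/mL) was injected by tail vein. Mice were killed by cervical dislocation at set times, and organs were weighed and counted. Uptake is %ID/g × body weight/100, average ± SD; n=5 for heart, brain, blood, lung, kidney, liver and bone.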

[2] = tested on: Mus musculus; experiment: The in vivo tissue distribution of mouse bone with Propranolol preadministration in 20 min, value was fractional dose per fractional body weight of the organ; assay type: ADME, organism-based, Bone element
Summary of the method: (§2)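 Male CF-1 mice (25–30 g), anesthetised with 2 mg sodium pentobarbital ip 30 min before tracer. Where blocked, propranolol iv via tail vein (0.1 mL of […]; […]) about 30 min before tracer. Tracer given by tail vein, 0.1 mL at 1–2 mCi/mL. Mice killed by cervical dislocation at set times, organs weighed and counted. %ID/g × body weight/100 gives unitless uptake. Heart, brain, blood, lung, kidney, liver and bone n=5; average ± SD.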

[3] = tested on: Mus musculus; experiment: The in vivo tissue distribution of mouse brain with Propranolol administration after 20 min, value was fractional dose per fractional body weight of the organ; assay type: ADME, organism-based; summary of the method: as §2
[4] = tested on: Mus musculus; experiment: The in vivo tissue distribution of mouse blood without Propranolol preadministration in 180 min, value was fractional dose per fractional body weight of the organ; conditions: 3 h
[5] = The in vivo tissue distribution of mouse kidney without Propranolol preadministration in 180 min, value was fractional dose per fractional body weight of the organ; conditions: 3 h
[6] = tested on: Mus musculus; experiment: The in vivo tissue distribution of mouse liver with Propranolol administration after 10 min, value was fractional dose per fractional body weight of the organ; assay type: ADME, organism-based; summary of the method: as §1
[7] = tested on: Mus musculus; experiment: The in vivo tissue distribution of mouse lung with Propranolol administration after 40 min, value was fractional dose per fractional body weight of the organ; assay type: ADME, organism-based
Summary of the method: (§3)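 Male CF-1 mice (25–30 g) anaesthetised with 2 mg sodium pentobarbital ip; blocked group given 0.1 mL of […] propranolol iv via tail vein (200 μg, 6.6 mg/kg), tracer 30 min later. 0.1 mL of 1–2 mCi/mL [18F]-labelled enantiomer iv via tail vein; killed by cervical dislocation, organs weighed and counted against weighed standards. %ID/g × body weight/100 gives unitless uptake; five mice per point (heart, blood, lung, kidney, liver, bone); mean ± SD.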

[8] = tested on: Mus musculus; experiment: The in vivo tissue distribution of mouse blood with Propranolol administration after 40 min, value was fractional dose per fractional body weight of the organ; assay type: ADME, organism-based; summary of the method: as §2
[9] = tested on: Mus musculus; experiment: The in vivo tissue distribution of mouse bone without Propranolol preadministration in 10 min, value was fractional dose per fractional body weight of the organ
[10] = tested on: Mus musculus; experiment: The in vivo tissue distribution of mouse heart without Propranolol preadministration in 60 min, value was fractional dose per fractional body weight of the organ; conditions: 1 h
[11] = tested on: Mus musculus; experiment: The in vivo tissue distribution of mouse lung with Propranolol administration after 120 min, value was fractional dose per fractional body weight of the organ; assay type: ADME, organism-based; conditions: 2 h; summary of the method: as §3
[12] = tested on: Mus musculus; experiment: The in vivo tissue distribution of mouse liver without Propranolol preadministration in 90 min, value was fractional dose per fractional body weight of the organ; conditions: 1.5 h
[13] = tested on: Mus musculus; experiment: The in vivo tissue distribution of mouse blood with Propranolol administration after 90 min, value was fractional dose per fractional body weight of the organ; assay type: ADME, organism-based; conditions: 1.5 h; summary of the method: as §3
[14] = tested on: Mus musculus; experiment: The in vivo tissue distribution of mouse lung without Propranolol preadministration in 60 min, value was fractional dose per fractional body weight of the organ; conditions: 1 h
[15] = tested on: Mus musculus; experiment: The in vivo tissue distribution of mouse blood with Propranolol administration after 180 min, value was fractional dose per fractional body weight of the organ; assay type: ADME, organism-based; conditions: 3 h; summary of the method: as §1
[16] = tested on: Mus musculus; experiment: The in vivo tissue distribution of mouse blood with Propranolol preadministration in 10 min, value was fractional dose per fractional body weight of the organ; assay type: ADME, organism-based
Summary of the method: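 Male CF-1 mice, 25–30 g, anesthetized with 2 mg sodium pentobarbital ip. Propranolol pretreatment was 0.1 mL of 1 mg/mL iv by tail vein. About 30 min later, 0.1 mL of 1–2 mCi/mL [18F]tracer was given by tail vein. Mice were killed by cervical dislocation at set times. Organs were weighed and counted against weighed dose standards. %ID/g × body weight/100 gave fractional dose per fractional body weight. Blood and heart n=5.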

[17] = tested on: Mus musculus; experiment: The in vivo tissue distribution of mouse bone with Propranolol preadministration in 40 min, value was fractional dose per fractional body weight of the organ; assay type: ADME, organism-based, Bone element; summary of the method: as §2
[18] = tested on: Mus musculus; experiment: The in vivo tissue distribution of mouse heart without Propranolol preadministration in 20 min, value was fractional dose per fractional body weight of the organ
[19] = tested on: Mus musculus; experiment: The in vivo tissue distribution of mouse liver without Propranolol preadministration in 40 min, value was fractional dose per fractional body weight of the organ
[20] = tested on: Mus musculus; experiment: The in vivo tissue distribution of mouse bone without Propranolol preadministration in 120 min, value was fractional dose per fractional body weight of the organ; conditions: 2 h
[21] = tested on: Mus musculus; experiment: The in vivo tissue distribution of mouse brain with Propranolol administration after 10 min, value was fractional dose per fractional body weight of the organ; assay type: ADME, organism-based; summary of the method: as §2
[22] = tested on: Mus musculus; experiment: The in vivo tissue distribution of mouse bone with Propranolol administration after 10 min, value was fractional dose per fractional body weight of the organ; assay type: ADME, organism-based, Bone element; summary of the method: as §2
[23] = tested on: Mus musculus; experiment: The in vivo tissue distribution of mouse bone with Propranolol preadministration in 90 min, value was fractional dose per fractional body weight of the organ; assay type: ADME, organism-based, Bone element; conditions: 1.5 h; summary of the method: as §3
[24] = tested on: Mus musculus; experiment: The in vivo tissue distribution of mouse heart with Propranolol administration after 10 min, value was fractional dose per fractional body weight of the organ; assay type: ADME, organism-based; summary of the method: as §3
[25] = tested on: Mus musculus; experiment: The in vivo tissue distribution of mouse blood without Propranolol preadministration in 90 min, value was fractional dose per fractional body weight of the organ; conditions: 1.5 h
[26] = tested on: Mus musculus; experiment: The in vivo tissue distribution of mouse kidney without Propranolol preadministration in 20 min, value was fractional dose per fractional body weight of the organ
[27] = tested on: Mus musculus; experiment: The in vivo tissue distribution of mouse brain without Propranolol preadministration in 180 min, value was fractional dose per fractional body weight of the organ; conditions: 3 h
[28] = tested on: Mus musculus; experiment: The in vivo tissue distribution of mouse heart without Propranolol preadministration in 40 min, value was fractional dose per fractional body weight of the organ
[29] = tested on: Mus musculus; experiment: The in vivo tissue distribution of mouse brain with Propranolol administration after 120 min, value was fractional dose per fractional body weight of the organ; assay type: ADME, organism-based; conditions: 2 h; summary of the method: as §1
[30] = tested on: Mus musculus; experiment: The in vivo tissue distribution of mouse lung with Propranolol administration after 10 min, value was fractional dose per fractional body weight of the organ; assay type: ADME, organism-based; summary of the method: as §1

With `CC(C[18F])NC[C@H](O)COc1cccc2[nH]c3ccccc3c12` (stereo not given in full) the Dose/organ [1] was 1.85, the Dose/organ [2] was 0.65 and the Dose/organ [3] was 0.78. For the same compound, the Dose/organ [4] was 0.43, the Dose/organ [5] was 0.71 and the Dose/organ [6] was 2.89. For the same compound, the Dose/organ [7] was 1.98, the Dose/organ [8] was 0.35 and the Dose/organ [9] was 0.65. The Dose/organ [10] was 0.61, the Dose/organ [11] was 0.52 and the Dose/organ [12] was 1.09. It also gave a Dose/organ [13] of 0.34, a Dose/organ [14] of 5.34 and a Dose/organ [15] of 0.15. For the same compound, the Dose/organ [16] was 0.56, the Dose/organ [17] was 0.71 and the Dose/organ [18] was 0.91. It also gave a Dose/organ [19] of 1.7, a Dose/organ [20] of 1.08 and a Dose/organ [21] of 1.23. The Dose/organ [22] was 0.72, the Dose/organ [23] was 1.13 and the Dose/organ [24] was 1.06. The Dose/organ [25] was 0.66, the Dose/organ [26] was 2.89 and the Dose/organ [27] was 0.67. It also gave a Dose/organ [28] of 0.77, a Dose/organ [29] of 0.11 and a Dose/organ [30] of 5.

With `CC(C[18F])NC[C@@H](O)COc1cccc2[nH]c3ccccc3c12` (stereo not given in full) the Dose/organ [1] was 3, the Dose/organ [2] was 0.93 and the Dose/organ [3] was 1.22. It also gave a Dose/organ [4] of 0.17, a Dose/organ [5] of 0.67 and a Dose/organ [6] of 3.14. The Dose/organ [7] was 2, the Dose/organ [8] was 0.57 and the Dose/organ [9] was 0.67. The Dose/organ [10] was 0.56, the Dose/organ [11] was 0.45 and the Dose/organ [12] was 1.25. It also gave a Dose/organ [13] of 0.47, a Dose/organ [14] of 2.39 and a Dose/organ [15] of 0.09. For the same compound, the Dose/organ [16] was 0.57, the Dose/organ [17] was 0.95 and the Dose/organ [18] was 0.81. For the same compound, the Dose/organ [19] was 3, the Dose/organ [20] was 0.78 and the Dose/organ [21] was 1.04. It also gave a Dose/organ [22] of 0.67, a Dose/organ [23] of 1 and a Dose/organ [24] of 1. For the same compound, the Dose/organ [25] was 0.43, the Dose/organ [26] was 4.8 and the Dose/organ [27] was 0.08. The Dose/organ [28] was 0.76, the Dose/organ [29] was 0.12 and the Dose/organ [30] was 5.23.
